SENP6 block: SENP6 protease inhibition; AID 2599; 330,000 compounds, 1.8% hits; inhibition, % at 10 µM; Q9GZR1; Recombinant SENP6 catalytic domain, aminoluciferin luminescence;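 active = inhibition above about 50% at the single tested dose, limit read from the data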;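 also: plate controls were DMSO wells with enzyme for no effect and DMSO wells lacking enzyme for full effect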
SENP7 inh: inhibitors of human SENP7 protease. Q9BQF6. recombinant SENP7, Z-RLRGG-aminoluciferin luminescence, 40 min. 330,000 compounds, 1.5% hits. inhibition, % at 5 µM. AID 434973;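 active = inhibition above about 50% at the single test dose, limit read from the data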;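 also: plate controls were DMSO with enzyme for no effect and no enzyme buffer wells for full effect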
SENP8 block-1: SENP8 protease inhibition; Q96LD8; purified SENP8, Z-RLRGG-aminoluciferin cleavage, luminescence; inhibition, % at 10 µM; 330,000 compounds, 1.2% hits; in the data active = inhibition above about 50%
SENP1 inh: SENP1 (human) catalytic domain inhibition; Q9P0U3; recombinant SENP1 catalytic domain, CyPet-SUMO1-YPet FRET cleavage; inhibition, % at 10 µM; 360,000 compounds, 0.21% hits; AID 624204;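 active = inhibition at least 30% at 10 µM, raw YFP signal under a set limit, fluorescence ratio 0.5 to 1.5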;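 also: 0% = enzyme with DMSO and 100% = no enzyme wells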
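Compound: 10 µM single point, 0.5% DMSO; Test system: hSENP1 catalytic domain, recombinant; Timing: 50 min reaction at room temperature; Technique: FRET, CFP and YFP emission; Control set: no-enzyme wells low, DMSO-plus-enzyme wells high control.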
SENP8 block-2: blocks human SENP8 cleavage of Nedd8 substrate. recombinant SENP8, Nedd8 substrate fluorescence. inhibition, % at 20 µM. 360,000 compounds, 0.64% hits. AID 602440; in the data active = inhibition mostly above about 40%, no sharp cut-off; inactive = mostly below about 27%
CendR NRP1 mod: modulators of CendR peptide binding to human neuropilin-1; O14786; FAM-RPARPAR peptide binding to NRP-1, fluorescence polarization; inhibition, % at 25 µM; 360,000 compounds, 0.85% hits;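 active = inhibition or corrected inhibition above about 18%, plus a signal ratio from 0.5 to 1.5, limit read from the data, passing the limit was not always enough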
Target sequence (O14786 whole entry, looked up): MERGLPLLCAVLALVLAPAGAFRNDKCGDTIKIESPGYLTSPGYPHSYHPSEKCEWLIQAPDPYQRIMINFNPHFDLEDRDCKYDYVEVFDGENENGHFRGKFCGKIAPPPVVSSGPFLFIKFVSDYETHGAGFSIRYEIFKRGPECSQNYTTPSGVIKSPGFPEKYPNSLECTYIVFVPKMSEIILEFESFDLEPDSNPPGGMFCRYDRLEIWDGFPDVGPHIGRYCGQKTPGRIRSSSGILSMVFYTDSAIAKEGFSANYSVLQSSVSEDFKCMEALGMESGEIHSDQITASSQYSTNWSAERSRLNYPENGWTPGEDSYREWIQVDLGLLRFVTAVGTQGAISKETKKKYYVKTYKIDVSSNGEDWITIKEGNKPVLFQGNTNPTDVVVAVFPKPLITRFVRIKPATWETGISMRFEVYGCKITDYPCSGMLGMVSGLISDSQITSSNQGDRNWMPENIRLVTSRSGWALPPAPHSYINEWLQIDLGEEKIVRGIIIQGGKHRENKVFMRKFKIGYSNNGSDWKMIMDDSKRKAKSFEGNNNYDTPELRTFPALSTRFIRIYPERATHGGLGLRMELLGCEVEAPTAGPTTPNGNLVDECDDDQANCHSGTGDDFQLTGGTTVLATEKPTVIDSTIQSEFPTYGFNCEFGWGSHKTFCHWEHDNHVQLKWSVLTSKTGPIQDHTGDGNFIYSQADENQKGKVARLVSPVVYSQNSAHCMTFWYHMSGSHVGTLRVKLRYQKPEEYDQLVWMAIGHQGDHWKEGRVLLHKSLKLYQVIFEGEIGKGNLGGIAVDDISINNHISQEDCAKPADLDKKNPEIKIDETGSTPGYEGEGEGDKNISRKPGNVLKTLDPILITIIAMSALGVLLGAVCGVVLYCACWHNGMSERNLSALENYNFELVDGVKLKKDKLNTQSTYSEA
SENP8 conf: SENP8 (human) inhibition, single concentration confirmation; shares compounds with SENP8 block-2; purified SENP8, Nedd8-AMC/pro-Nedd8 cleavage fluorescence, 30 min; inhibition, % at 25 µM; 1,400 compounds, 15% hits; AID 624319; in the data active = inhibition mostly above about 39%, no sharp cut-off; inactive = mostly below about 34%
* marks the source's active call; other numbers are inactive results. Compounds with a hit are over-represented: about 3.3% of the library has one in this group of screens.

What do the screens show for `COC/C=C/C1=CC2=CC(=O)C(C)(OC(=O)c3cnc4ccccc4n3)C(=O)C2=CN1Cc1ccccc1` (configuration not stated)?
SENP6 block: 18.6; SENP7 inh: 0.5; SENP8 block-1: 2.1; SENP1 inh: -33.0; SENP8 block-2: 45.0*; CendR NRP1 mod: 24.9*; SENP8 conf: 26.3

How did Cc1onc(-c2ccccc2)c1C(=O)NCCc1ccc(Cl)cc1 do in these assays?
SENP6 block: -10.6; SENP7 inh: 3.8; SENP8 block-1: 0.8; SENP1 inh: 0.2; SENP8 block-2: 51.0*; CendR NRP1 mod: 19.0; SENP8 conf: 4.9

How did COC(=O)CCCC1=CC2=CC(=O)C(C)(OC(=O)c3cccs3)C(=O)C2=CN1C1CCCCC1 (configuration not stated) do in these assays?
SENP6 block: 3.8; SENP7 inh: -6.1; SENP8 block-1: 5.0; SENP1 inh: -9.3; SENP8 block-2: 26.6; CendR NRP1 mod: 13.6

What do the screens show for `Cc1ccccc1C(=O)N1CCC[C@@H]1C(=O)N1CCC[C@H]1C(=O)NCc1ccncc1`?
SENP1 inh: 2.9; SENP8 block-2: 12.3; CendR NRP1 mod: -1.8

Results for CCN(CC)C(=O)CSc1n[nH]c(=S)n1N ?
SENP6 block: 2.6; SENP7 inh: 8.3; SENP8 block-1: 3.5; SENP1 inh: 2.9; SENP8 block-2: 44.3*; CendR NRP1 mod: 2.4; SENP8 conf: 15.1

What do the screens show for `O=C(C1CCN(S(=O)(=O)c2cnc[nH]2)CC1)N1CCc2ccccc2C1`?
SENP6 block: -3.2; SENP7 inh: -0.1; SENP8 block-1: -1.4; SENP1 inh: 1.0; SENP8 block-2: 41.6*; CendR NRP1 mod: 1.1; SENP8 conf: 33.9

How did O=[N+]([O-])c1ccc(Nc2nc(N/N=C/c3cccc(F)c3)nc(N3CCCC3)n2)cc1 do in these assays?
SENP6 block: 8.0; SENP7 inh: 1.5; SENP8 block-1: 4.1; SENP1 inh: 1.2; SENP8 block-2: 29.3; CendR NRP1 mod: 1.5

What do the screens show for `Cc1nnc(SCc2ccccc2)nc1/C=C/NOCc1ccc(Cl)cc1Cl`?
SENP6 block: 20.7; SENP7 inh: 5.1; SENP8 block-1: 1.2; SENP1 inh: -0.4; SENP8 block-2: 53.5*; CendR NRP1 mod: -9.5; SENP8 conf: 39.8

What do the screens show for `COc1ccccc1N(CC(=O)NC1CCCC1)C(=O)c1csnn1`?
SENP6 block: 2.8; SENP7 inh: -0.5; SENP8 block-1: 1.8; SENP1 inh: 1.0; SENP8 block-2: 44.7*; CendR NRP1 mod: 2.9; SENP8 conf: 3.1

What do the screens show for `Cc1nnc(SCc2cc(=O)[nH]c(/N=C(\N)Nc3ccccc3)n2)s1`?
SENP6 block: -17.6; SENP7 inh: 7.5; SENP8 block-1: -0.5; SENP1 inh: 0.9; SENP8 block-2: 22.2; CendR NRP1 mod: 1.4

What do the screens show for `COc1cc(C)c(C(=O)Oc2cc(C)c(C(=O)O)c(O)c2C)c(OC)c1C`?
SENP6 block: -5.3; SENP7 inh: 12.3; SENP8 block-1: -13.0; SENP1 inh: 2.3; SENP8 block-2: 43.5*; CendR NRP1 mod: -19.5; SENP8 conf: 15.4

How did CC1(C(=O)NS(=O)(=O)C2CC2)CCCN(C(=O)c2ccc(C(F)(F)F)cc2)C1 (configuration not stated) do in these assays?
SENP1 inh: 1.0; SENP8 block-2: 8.3; CendR NRP1 mod: -0.1

What do the screens show for `C=CCn1c(C)cc(C(=O)CSc2nnc(NCc3ccccc3)s2)c1C`?
SENP1 inh: 0.9; SENP8 block-2: 8.7; CendR NRP1 mod: 0.5

What do the screens show for `CC(=O)NCC(=O)N[C@@H](CC(=O)OCc1ccccc1)C(=O)OCc1ccccc1`?
SENP6 block: -11.1; SENP7 inh: 1.5; SENP8 block-1: -1.9; SENP1 inh: 3.3; SENP8 block-2: 43.8*; CendR NRP1 mod: -0.1; SENP8 conf: 22.3

Results for COc1ccc(-n2[nH]c(C)cc2=O)cc1 ?
SENP6 block: -5.8; SENP7 inh: -3.5; SENP8 block-1: -5.3; SENP1 inh: -1.6; SENP8 block-2: 67.8*; CendR NRP1 mod: 8.7; SENP8 conf: 40.5

Results for NC(=O)c1ccc(N=Cc2ccc([N+](=O)[O-])s2)cc1 ?
SENP1 inh: -0.8; SENP8 block-2: 60.5*; CendR NRP1 mod: -17.3; SENP8 conf: 95.0*

How did N#C/C(=C\c1ccc(O)c([N+](=O)[O-])c1)c1nc2ccccc2s1 do in these assays?
SENP1 inh: 32.2*; SENP8 block-2: 54.2*; CendR NRP1 mod: -126.8; SENP8 conf: 42.3*

What do the screens show for `Cc1ccnc(NS(=O)(=O)c2ccc(NC(=O)c3cccc(Cl)c3)cc2)n1`?
SENP1 inh: 0.9; SENP8 block-2: 6.6; CendR NRP1 mod: 5.3

How did NC(Cc1ccc(C(F)(F)F)cc1)c1csc(NC(=O)Nc2ccccc2Oc2ccccc2)n1 (configuration not stated) do in these assays?
SENP1 inh: -1.2; SENP8 block-2: 16.2; CendR NRP1 mod: -3.0

Results for COC(=O)[C@@]12C[C@@H](CC(=O)N3CCN(C(=O)C4CC4)CC3)C(=O)N(Cc3cccc4ccccc34)C1=CCC(C)(C)C2 ?
SENP1 inh: 3.6; SENP8 block-2: 22.3; CendR NRP1 mod: 18.7

Results for O=C(NCc1cccc(Cl)c1)c1cccc(S(=O)(=O)N2CCCC2)c1 ?
SENP6 block: -10.3; SENP7 inh: 1.2; SENP8 block-1: 1.2; SENP1 inh: 0.5; SENP8 block-2: 3.6; CendR NRP1 mod: -0.1

Results for CC(C)Nc1ccc(C(CC(N)=O)NC(=O)c2ccccc2)cc1[N+](=O)[O-] (configuration not stated) ?
SENP6 block: -9.8; SENP7 inh: 3.7; SENP8 block-1: -0.6; SENP1 inh: -0.1; SENP8 block-2: 44.1*; CendR NRP1 mod: -13.7; SENP8 conf: 7.2

What do the screens show for `O=C(O)c1ccccc1S(=O)(=O)NCC(O)COC1CCCCC1` (configuration not stated)?
SENP6 block: -18.2; SENP7 inh: -7.0; SENP8 block-1: -12.7; SENP1 inh: -1.4; SENP8 block-2: 43.4*; CendR NRP1 mod: -9.7; SENP8 conf: 2.1

High-throughput results deposited in PubChem BioAssay by Sanford-Burnham Center for Chemical Genomics.
